Only some compounds are listed: those with a hit (about 3.5% of all), similar ones and a draw of the others.
MrgX1 agonist = human MrgX1 receptor agonism, primary screen; Q96LB2; MrgX1-HEK293 cells, Fluo-4 calcium fluorescence, agonist mode; active compounds read high; B-score at 10 µM; actives 0.44% (n = 310,000); AID 588627;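 active = calcium response B-score plate-corrected fluorescence ratio at least 3 library SD, with starting fluorescence B-score inside 5 SD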
Target sequence (Q96LB2 whole entry, looked up): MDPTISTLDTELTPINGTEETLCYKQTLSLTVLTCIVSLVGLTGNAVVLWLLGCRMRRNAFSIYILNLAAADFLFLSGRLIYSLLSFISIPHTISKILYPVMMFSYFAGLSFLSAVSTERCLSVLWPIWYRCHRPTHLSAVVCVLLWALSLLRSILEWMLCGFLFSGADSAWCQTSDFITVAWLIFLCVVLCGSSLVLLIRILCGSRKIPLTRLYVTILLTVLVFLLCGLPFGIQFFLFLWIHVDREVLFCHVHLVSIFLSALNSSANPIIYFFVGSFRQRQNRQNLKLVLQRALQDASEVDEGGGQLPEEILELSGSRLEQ
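Assay system: stable human MrgX1 HEK293 cell line. Quantity: 15,000 cells per well. Schedule: cells plated overnight, dye loaded 0.5 h 37 °C, 0.5 h room temperature. Detection: Fluo-4 NW calcium-flux fluorescence, kinetic read. Read-out basis: peak-minus-minimum fluorescence over baseline, converted to B scores. Control set: positive and negative control wells on each plate.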
RGS4 inh = inhibitors of human RGS4 | B-score at 10 µM | actives 0.45% (n = 310,000) | P49798 | HEK293 M3R/RGS4 inducible, Fluo-4 calcium flux; active compounds read high; triggered by carbachol at its EC20;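 active = B-score, a plate-corrected calcium signal, over three deviations above library mean, with baseline fluorescence within five deviations of library mean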;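 note: RGS4 expression induced by doxycycline in cells with stable M3 receptor; B-score is computed from the integrated fluorescence ratio over baseline after carbachol; higher B-score means a larger calcium signal and so more RGS4 inhibition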
Target sequence (P49798 whole entry, looked up): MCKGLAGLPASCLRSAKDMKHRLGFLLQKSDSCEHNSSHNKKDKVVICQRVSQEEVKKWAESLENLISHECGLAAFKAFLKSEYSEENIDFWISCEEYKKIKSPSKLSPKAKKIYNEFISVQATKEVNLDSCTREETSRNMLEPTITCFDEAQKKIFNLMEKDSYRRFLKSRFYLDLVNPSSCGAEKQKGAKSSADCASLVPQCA
MrgX1 PAM = allosterically activates human MrgX1 receptor signaling; MrgX1-HEK293, Fluo-4 calcium flux, FDSS; active compounds read high; actives 0.63% (n = 310,000); Q96LB2; B-score at 10 µM;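 active = plate-corrected calcium response at least 3 library SD above typical, normal starting fluorescence, not activating the receptor alone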;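 note: compound read alongside a low EC10 to EC30 dose of BAM8-22 agonist; peak minus trough fluorescence over baseline measured at the second addition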
RGS4 act = potentiators or activators of RGS4; HEK293 M3R/inducible RGS4, carbachol calcium flux Fluo4; active compounds read low; B-score at 10 µM; actives 0.92% (n = 310,000);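 active = B-score of the integrated calcium signal more than 4 SD below the library mean, with starting fluorescence not abnormally high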;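 note: negative B-score means reduced calcium response which marks RGS4 activation or potentiation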
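test system = M3R-expressing HEK293 line, RGS4 induced by doxycycline | probe or stimulus = carbachol at ECmax as muscarinic agonist stimulus | timing = dye loading 30 min 37 °C, buffer rest 30 min RT | signal = calcium dye Fluo4 fluorescence | evaluation = B score from integrated fluorescence ratio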
MrgX1 antag = antagonists of human MrgX1 receptor | Q96LB2 | MRGX1-HEK293 calcium flux, Fluo-4, BAM8-22 antagonism; active compounds read low | B-score at 10 µM | actives 1.3% (n = 310,000) | AID 588676;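 active = calcium-response B-score plate-corrected more than 3 library SD below zero, starting fluorescence within 5 deviations, no agonist response on first addition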;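 note: peak minus trough fluorescence over baseline after final BAM8-22 challenge near maximal dose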
Active calls of the source: *; i = inactive; · = no result given.

SMILES | MrgX1 agonist | RGS4 inh | MrgX1 PAM | RGS4 act | MrgX1 antag
Cc1ccc(-n2c(SCC(=O)NNC(=S)Nc3ccccc3)nc3ccccc3c2=O)cc1 | i | i | 7.4* | i | i
CC(Oc1ccc(C(C)(C)C)cc1)C(=O)NC1CC(C)(C)NC(C)(C)C1 (stereo not given) | i | i | i | i | i
O=[N+]([O-])c1c(NCCCO)cc(N2CCCCCC2)c2nonc12 | i | i | i | i | i
Cn1c(=O)c(=O)n(C)c2cc(N3CCOCC3)c(NS(=O)(=O)c3ccc([N+](=O)[O-])cc3)cc21 | i | i | 14* | i | i
COc1cccc(/C=N/NC(=O)N/N=C/c2cccc(OC)c2O)c1O | i | i | i | -7.9* | i
O=[N+]([O-])c1ccc(N/N=C/c2c[nH]c3ccccc23)cc1 | i | i | i | i | -9.1*
O=C(NCCCN1CCCC1)c1ccc2c(c1)N(Cc1ccccc1)CCS2 | i | i | i | -7.4* | i
Cc1onc(-c2ccccc2Cl)c1C(=O)N1CCc2ccccc2C1 | i | i | i | -7.3* | i
O=C(O)c1ccccc1C(=O)c1ccc(Sc2ccc(Cl)cc2)c([N+](=O)[O-])c1 | 38* | i | i | i | i
COc1ccccc1C(=O)NNC(=O)c1nn(Cc2ccccc2)c(=O)c2ccccc12 | i | i | i | i | i
CCN(CC)CCNC(=O)c1ccc(NC(=O)c2cccc(S(=O)(=O)N3c4ccccc4CC3C)c2)cc1 (stereo not given) | i | i | i | -8.4* | i
FC(F)(F)c1cc(CCN2C(=S)NC[C@@H]2CC2CCCCC2)cc(C(F)(F)F)c1 | i | i | i | -9.8* | i
COCCN(CCOC)C(=O)c1cc2sc3ccccc3c2s1 | i | i | i | i | i
Cc1cccc(N2CCN(C(=O)c3ccc4c(c3)NC(=O)C(CSCc3cccc(F)c3)N4)CC2)c1C (stereo not given) | 34* | i | i | i | i
CC(=O)c1c(C)[nH]c(C(=O)CSc2nnc(N)s2)c1C | i | i | i | i | i
Cc1cc2nc(-c3ccc(SCC(=O)Nc4ccc(S(=O)(=O)N5CCCC5)cc4)nc3)[nH]c2cc1C | i | i | i | i | i
O=C(NCc1ccncc1)c1ccc(Br)cc1 | i | i | i | i | i
O=C(N/N=C/c1ccc(OC(F)F)cc1)c1cc[n+]([O-])cc1 | i | i | i | i | -6*
CC1CCCCN1CC(O)COc1ccc(OCC(O)CN2CCCCC2C)cc1 (stereo not given) | i | i | i | i | i
CC1(C)NS(=O)(=O)Oc2ccccc21 | i | i | i | i | i
CC(O)c1nc2ccccc2n1CC(=O)Nc1ccc(F)cc1Cl (stereo not given) | i | i | i | i | i
CCOc1ccc(OCCC(=O)OCC(=O)c2c(N)n(C)c(=O)n(C)c2=O)cc1 | i | i | i | i | i
CC(C)C1=CC2=CCC3C(C)(C(=O)O)CCCC3(C)C2CC1 (stereo not given) (tested in a mixture with another compound) | i | i | i | i | i
CN(C)c1cc(Nc2ccc(O)cc2)c([N+](=O)[O-])c2nonc12 | i | i | i | i | i
COc1ccc(S(=O)(=O)c2c(N)n(Cc3ccco3)c3nc4ccccc4nc23)cc1 | i | i | i | i | -5.5*
SMILES | MrgX1 agonist | RGS4 inh | MrgX1 PAM | RGS4 act | MrgX1 antag
COc1cc(/C=C2\C(=N)N3N=CSC3=NC2=O)cc(Br)c1OC(=O)c1ccco1 | 34* | i | i | i | i
Cc1ccc(C)c(NC(=O)C2CC3c4ccccc4C2c2ccccc23)c1 (stereo not given) | i | i | i | i | -5.5*
COc1ccc(C(CNC(=O)C(=O)Nc2ccc3c(c2)OCO3)N2CCN(C)CC2)cc1 (stereo not given) | i | i | i | i | -6.2*
O=C(CSc1ccc(Cl)cc1)Nc1cc(-c2nc3ncccc3o2)ccc1Cl | i | i | i | i | i
COc1ccc(CNC(=O)CC2Sc3ccccc3NC2=O)cc1 (stereo not given) | i | i | i | i | i
Nn1c(SCC(=O)NNC(=O)c2ccccc2)nnc1-c1ccccc1F | i | i | i | i | i
O=C(CNC(=O)c1ccc(Br)o1)NNC(=O)c1ccccc1O | i | i | i | i | i
COc1ccc(NC(=O)COc2coc(CN3CCN(c4ccccc4)CC3)cc2=O)cc1 | i | i | i | i | -5.7*
O=C(CCl)N(c1ccccc1)C1CCCCC1 | i | i | i | -7* | i
CSc1cccc(NC(=S)NC(=O)c2cccnc2)c1 | i | i | i | i | i
COc1ccc(N(CC(=O)N/N=C/c2cc3ccc(OC)cc3nc2Cl)S(=O)(=O)c2ccccc2)cc1 | i | i | 9.1* | i | i
CCN(CC)c1ccc(/C=C2/C(=O)ON=C2C)cc1 | 57* | i | i | i | i
Cc1ccc(SCC(=O)O/N=C(\N)c2cccnc2)cc1 | i | i | i | i | i
CC(=O)Nc1sc(C)c(C)c1C(=O)OCC(=O)N(CC(C)C)c1c(N)n(Cc2ccccc2)c(=O)[nH]c1=O | i | i | i | -7.8* | i
CCOC(=O)C1CCN(C(=O)COC(=O)CSc2ccc(C(N)=O)cc2[N+](=O)[O-])CC1 | i | i | i | i | i
C=CCOc1ccc(/C=C2\SC(=S)N(C(C(=O)O)c3ccccc3)C2=O)cc1 (stereo not given) | · | i | · | -9.3* | ·
COc1cc(SC)ccc1C(=O)Nc1c(C)cccc1C | i | i | i | i | i
COC(=O)C1=CN(C2CC2)C=C(C(=O)OC)C1c1ccc(C(F)(F)F)cc1 | i | i | i | i | -6.6*
CCCn1nc(NS(=O)(=O)c2cccc3nonc23)c2cc3ccccc3nc21 | i | i | i | i | i
COC(=O)CCc1c(COC(C)=O)[nH]c(C(=O)OCc2ccccc2)c1C | i | i | i | i | i
CN1CCN(Cc2c(O)ccc3cc(Br)ccc23)CC1 | i | i | i | i | i
C#CCOCCOCCOCCNc1nc(N2CCN(C(=O)CCCCCCCCCCNC(=O)Cn3cc(CCCCCN)nn3)CC2)nc(N2CCN(C(=O)CCCCCCCCCCNC(=O)Cn3cc(C[C@@H](C)O)nn3)CC2)n1 | i | · | i | · | -8.3*

Compound activity: PubChem BioAssay, Johns Hopkins Ion Channel Center
